{
  "source": "ChEMBL document CHEMBL1134485",
  "about": "“Diguanidino and \"reversed\" diamidino 2,5-diarylfurans as antimicrobial agents” (2001)",
  "assay_type_in_all_cases": "functional",
  "key": {"[1]": {"test_system": "Aspergillus fumigatus", "test": "In vitro minimum fungicidal concentration required to inhibit Aspergillus fumigatus(MFC)", "summary_of_the_method": "(§1)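 Mould MFC: 100 µL aliquots from macrodilution tubes (RPMI 1640/MOPS pH 7.0, 0.5 × 10³ to 2.5 × 10³ CFU/mL conidial inoculum, 30 °C, 48-72 h, drug 100 to 0.09 µg/mL) showing complete growth inhibition plated on Sabouraud agar; MFC taken as lowest drug concentration giving three or fewer colonies.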"}, "[2]": {"test_system": "Aspergillus fumigatus", "test": "Antimicrobial activity against Aspergillus fumigatus (MIC)"}, "[3]": {"test_system": "Aspergillus fumigatus", "test": "Minimum inhibitory concentration required to inhibit 100% inoculum of Aspergillus fumigatus 119.00"}, "[4]": {"test_system": "Aspergillus fumigatus", "test": "Minimum inhibitory concentration required to inhibit 100% inoculum of Aspergillus fumigatus 153.90"}, "[5]": {"test_system": "Aspergillus fumigatus", "test": "Minimum inhibitory concentration required to inhibit 100% inoculum of Aspergillus fumigatus 165.86"}, "[6]": {"test_system": "Aspergillus fumigatus", "test": "Minimum inhibitory concentration required to inhibit 100% inoculum of Aspergillus fumigatus 168.95"}, "[7]": {"test_system": "Aspergillus fumigatus", "test": "Minimum inhibitory concentration required to inhibit 100% inoculum of Aspergillus fumigatus 182.99"}, "[8]": {"test_system": "Aspergillus fumigatus", "test": "Minimum inhibitory concentration required to inhibit 80% inoculum of Aspergillus fumigatus 119.00"}, "[9]": {"test_system": "Aspergillus fumigatus", "test": "Minimum inhibitory concentration required to inhibit 80% inoculum of Aspergillus fumigatus 153.90"}, "[10]": {"test_system": "Aspergillus fumigatus", "test": "Minimum inhibitory concentration required to inhibit 80% inoculum of Aspergillus fumigatus 165.86"}, "[11]": {"test_system": "Aspergillus fumigatus", "test": "Minimum inhibitory concentration required to inhibit 80% inoculum of Aspergillus fumigatus 168.95"}, "[12]": {"test_system": "Aspergillus fumigatus", "test": "Minimum inhibitory concentration required to inhibit 80% inoculum of Aspergillus fumigatus 182.99"}, "[13]": {"test_system": "Aspergillus fumigatus", "test": "Minimum fungicidal concentration against Aspergillus fumigatus 168.95", "summary_of_the_method": "as §1"}, "[14]": {"test_system": "Aspergillus fumigatus", "test": "Minimum fungicidal concentration against Aspergillus fumigatus 182.99", "summary_of_the_method": "as §1"}, "[15]": {"test_system": "Aspergillus flavus", "test": "Minimum fungicidal concentration against Aspergillus flavus 107.96", "summary_of_the_method": "as §1"}, "[16]": {"test_system": "Aspergillus flavus", "test": "Minimum fungicidal concentration against Aspergillus flavus 141.88", "summary_of_the_method": "as §1"}, "[17]": {"test_system": "Aspergillus flavus", "test": "Minimum fungicidal concentration against Aspergillus flavus 194.99", "summary_of_the_method": "as §1"}, "[18]": {"test_system": "Aspergillus fumigatus", "test": "Minimum fungicidal concentration against Aspergillus fumigatus 119.00", "summary_of_the_method": "as §1"}, "[19]": {"test_system": "Aspergillus fumigatus", "test": "Minimum fungicidal concentration against Aspergillus fumigatus 153.90", "summary_of_the_method": "as §1"}, "[20]": {"test_system": "Aspergillus fumigatus", "test": "Minimum fungicidal concentration against Aspergillus fumigatus 165.86", "summary_of_the_method": "as §1"}, "[21]": {"test_system": "Aspergillus flavus", "test": "Minimum inhibitory concentration required to inhibit 100% inoculum of Aspergillus flavus 107.96"}, "[22]": {"test_system": "Aspergillus flavus", "test": "Minimum inhibitory concentration required to inhibit 100% inoculum of Aspergillus flavus 141.88"}, "[23]": {"test_system": "Aspergillus flavus", "test": "Minimum inhibitory concentration required to inhibit 100% inoculum of Aspergillus flavus 194.99"}, "[24]": {"test_system": "Aspergillus flavus", "test": "Minimum inhibitory concentration required to inhibit 80% inoculum of Aspergillus flavus 107.96"}, "[25]": {"test_system": "Aspergillus flavus", "test": "Minimum inhibitory concentration required to inhibit 80% inoculum of Aspergillus flavus 141.88"}, "[26]": {"test_system": "Aspergillus flavus", "test": "Minimum inhibitory concentration required to inhibit 80% inoculum of Aspergillus flavus 194.99"}, "[27]": {"test_system": "Candida albicans", "test": "In vitro minimum fungicidal concentration against Candida albicans.", "summary_of_the_method": "(§2)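 Yeast MFC: after broth macrodilution (RPMI 1640/MOPS pH 7.0, 0.5 × 10³ to 2.5 × 10³ CFU/mL, 35 °C, 48 h or 72 h for C. neoformans, drug 100 to 0.09 µg/mL), 100 µL from tubes with complete inhibition plated on Sabouraud agar; lowest concentration yielding three or fewer colonies recorded.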"}, "[28]": {"test_system": "Candida albicans", "test": "In vitro minimum inhibitory concentration against Candida albicans."}, "[29]": {"test_system": "Candida albicans", "test": "Minimum fungicidal concentration against Candida albicans 126.97", "summary_of_the_method": "as §2"}, "[30]": {"test_system": "Candida albicans", "test": "Minimum fungicidal concentration against Candida albicans 149.97", "summary_of_the_method": "as §2"}},
  "data": [
    {"smiles": "Cc1ccc(C(=N)Nc2ccc(-c3ccc(-c4ccc(NC(=N)c5ccc(C)cn5)cc4C)o3)c(C)c2)nc1", "values": [
      {"measurement": "MFC", "setting": "[1]", "value": "> 100", "unit": "µg/mL"},
      {"measurement": "MIC", "setting": "[2]", "value": 10, "unit": "µg/mL"},
      {"measurement": "MIC", "setting": "[3]", "value": 50, "unit": "µg/mL"},
      {"measurement": "MIC", "setting": "[4]", "value": 50, "unit": "µg/mL"},
      {"measurement": "MIC", "setting": "[5]", "value": 50, "unit": "µg/mL"},
      {"measurement": "MIC", "setting": "[6]", "value": 50, "unit": "µg/mL"},
      {"measurement": "MIC", "setting": "[7]", "value": 50, "unit": "µg/mL"},
      {"measurement": "MIC", "setting": "[8]", "value": 3.12, "unit": "µg/mL"},
      {"measurement": "MIC", "setting": "[9]", "value": 3.12, "unit": "µg/mL"},
      {"measurement": "MIC", "setting": "[10]", "value": 50, "unit": "µg/mL"},
      {"measurement": "MIC", "setting": "[11]", "value": 10, "unit": "µg/mL"},
      {"measurement": "MIC", "setting": "[12]", "value": 3.12, "unit": "µg/mL"},
      {"measurement": "MFC", "setting": "[13]", "value": "> 100", "unit": "µg/mL"},
      {"measurement": "MFC", "setting": "[14]", "value": "> 100", "unit": "µg/mL"},
      {"measurement": "MFC", "setting": "[15]", "value": "> 100", "unit": "µg/mL"},
      {"measurement": "MFC", "setting": "[16]", "value": "> 100", "unit": "µg/mL"},
      {"measurement": "MFC", "setting": "[17]", "value": "> 100", "unit": "µg/mL"},
      {"measurement": "MFC", "setting": "[18]", "value": "> 100", "unit": "µg/mL"},
      {"measurement": "MFC", "setting": "[19]", "value": "> 100", "unit": "µg/mL"},
      {"measurement": "MFC", "setting": "[20]", "value": "> 100", "unit": "µg/mL"},
      {"measurement": "MIC", "setting": "[21]", "value": 50, "unit": "µg/mL"},
      {"measurement": "MIC", "setting": "[22]", "value": 50, "unit": "µg/mL"},
      {"measurement": "MIC", "setting": "[23]", "value": 6.25, "unit": "µg/mL"},
      {"measurement": "MIC", "setting": "[24]", "value": 3.12, "unit": "µg/mL"},
      {"measurement": "MIC", "setting": "[25]", "value": 3.12, "unit": "µg/mL"},
      {"measurement": "MIC", "setting": "[26]", "value": 3.12, "unit": "µg/mL"},
      {"measurement": "MFC", "setting": "[27]", "value": 10, "unit": "µg/mL"},
      {"measurement": "MIC", "setting": "[28]", "value": "≤ 1", "unit": "µg/mL"},
      {"measurement": "MFC", "setting": "[29]", "value": 3.12, "unit": "µg/mL"},
      {"measurement": "MFC", "setting": "[30]", "value": 6.25, "unit": "µg/mL"}
    ]}
  ]
}
